Measurements from ChEMBL document CHEMBL1156480, “Insensitivity to Abeta42-lowering nonsteroidal anti-inflammatory drugs and gamma-secretase inhibitors is common among aggressive presenilin-1 mutations” (J Biol Chem, 2007).

What was measured:
Mus musculus [1] = test: Reduction of amyloid beta-40 level in Swedish APP and human PS1-L166P APPPS1 transgenic mouse brain at 10 mg/kg, po after 3 hrs by ELISA relative to control; format: functional; parameters: scale not given: the % may be the effect or the level left
Procedure, shortened: (§1)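 Mice given one oral 10 mg/kg dose in 0.5% tylose, or vehicle alone; the lines cover 5-month-old Tg2576 (Swedish APP) mice and 2-month-old APPPS1 (Swedish APP + human PS1-L166P, Thy-1 promoter) mice. Killed 3 h post-dose. Brain homogenized in Tris buffer with 0.2% Triton X-100 and spun 1 h at 200,000 x g. Soluble supernatant Abeta40 (6E10 capture) and Abeta42 measured by sandwich ELISA. n = 4–6, paired t-test.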

Mus musculus [2] = test: Reduction of amyloid beta-40 level in Tg2576 mouse brain at 10 mg/kg, po after 3 hrs by ELISA relative to control; format: functional; parameters: scale not given: the % may be the effect or the level left; procedure, shortened: as §1
[3] = system: Presenilin-1 (Homo sapiens), P49768 [L166P]; test: Reduction of human PS1 L166P mutant-induced amyloid beta40 level in CHO cells overexpressing human APP751 at 0.2 nM after 24 hrs by liquid phase electrochemiluminescence assay relative to control; format: cell-based; parameters: scale not given: the % may be the effect or the level left
Procedure, shortened: (§2)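 APP751 CHO cells stably expressing PS1-ΔExon9, PS1-L166P or PS1-WT, cultured in parallel in serum-containing medium. Treated 24 h with increasing γ-secretase inhibitor concentrations or DMSO. Conditioned-media Abeta40/Abeta42 quantified by LPECL against synthetic peptide standards (16–2000 pg/ml). Duplicates normalized to DMSO. n = 3, one-way ANOVA with Dunnett's test versus PS1-WT.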

CHO [4] = test: Reduction of human PS1 delta exon9 mutant-induced amyloid beta-40 level in CHO cells overexpressing human APP751 at 0.1 nM after 24 hrs by liquid phase electrochemiluminescence assay relative to control; format: cell-based; parameters: scale not given: the % may be the effect or the level left; procedure, shortened: as §2
CHO [5] = test: Reduction of human PS1 delta exon9 mutant-induced amyloid beta42 level in CHO cells overexpressing human APP751 at 0.5 nM after 24 hrs by liquid phase electrochemiluminescence assay relative to control; format: cell-based; parameters: scale not given: the % may be the effect or the level left
Mus musculus [6] = test: Reduction of amyloid beta-42 level in Tg2576 mouse brain at 10 mg/kg, po after 3 hrs by ELISA; format: functional; procedure, shortened: as §1
[7] = system: Presenilin-1 (Homo sapiens), P49768 [L166P]; test: Reduction of human PS1 L166P mutant-induced amyloid beta-40 level in CHO cells overexpressing human APP751 at 0.1 nM after 24 hrs by liquid phase electrochemiluminescence assay relative to control; format: cell-based; parameters: scale not given: the % may be the effect or the level left; procedure, shortened: as §2
[8] = biological target: Presenilin-1 (Homo sapiens) (UniProt P49768); test: Reduction of human wild type PS1-induced amyloid beta-40 level in CHO cells overexpressing human APP751 at 0.2 nM after 24 hrs by liquid phase electrochemiluminescence assay relative to control; format: cell-based; parameters: scale not given: the % may be the effect or the level left
[9] = biological target: Presenilin-1 (Homo sapiens) (UniProt P49768); test: Reduction of human wild type PS1-induced amyloid beta-40 level in CHO cells overexpressing human APP751 at 0.1 nM after 24 hrs by liquid phase electrochemiluminescence assay relative to control; format: cell-based; parameters: scale not given: the % may be the effect or the level left
[10] = system: Presenilin-1 (Homo sapiens), P49768 [L166P]; test: Reduction of human PS1 L166P mutant-induced amyloid beta40 level in CHO cells overexpressing human APP751 at 0.5 nM after 24 hrs by liquid phase electrochemiluminescence assay relative to control; format: cell-based; parameters: scale not given: the % may be the effect or the level left; procedure, shortened: as §2
CHO [11] = test: Reduction of human PS1 delta exon9 mutant-induced amyloid beta-40 level in CHO cells overexpressing human APP751 at 0.2 nM after 24 hrs by liquid phase electrochemiluminescence assay relative to control; format: cell-based; parameters: scale not given: the % may be the effect or the level left; procedure, shortened: as §2
Mus musculus [12] = test: Reduction of amyloid beta-42 level in Tg2576 mouse brain at 10 mg/kg, po after 3 hrs by ELISA relative to control; format: functional; parameters: scale not given: the % may be the effect or the level left; procedure, shortened: as §1
[13] = Reduction of human PS1 delta exon9 mutant-induced amyloid beta-42 level in CHO cells overexpressing human APP751after 24 hrs by liquid phase electrochemiluminescence assay relative to control; format: cell-based
Mus musculus [14] = test: Reduction of amyloid beta-40 level in Swedish APP and human PS1-L166P APPPS1 transgenic mouse brain at 10 mg/kg, po after 3 hrs by ELISA; format: functional; procedure, shortened: as §1
[15] = biological target: Presenilin-1 (Homo sapiens) (UniProt P49768); test: Reduction of human wild type PS1-induced amyloid beta-42 level in CHO cells overexpressing human APP751 at 0.5 nM after 24 hrs by liquid phase electrochemiluminescence assay relative to control; format: cell-based; parameters: scale not given: the % may be the effect or the level left
[16] = system: Presenilin-1 (Homo sapiens), P49768 [L166P]; test: Reduction of human PS1 L166P mutant-induced amyloid beta42 level in CHO cells overexpressing human APP751 at 0.5 nM after 24 hrs by liquid phase electrochemiluminescence assay relative to control; format: cell-based; parameters: scale not given: the % may be the effect or the level left; procedure, shortened: as §2
[17] = biological target: Presenilin-1 (Homo sapiens) (UniProt P49768); test: Reduction of human wild type PS1-induced amyloid beta42 level in CHO cells overexpressing human APP751 at 0.2 nM after 24 hrs by liquid phase electrochemiluminescence assay relative to control; format: cell-based; parameters: scale not given: the % may be the effect or the level left
[18] = system: Presenilin-1 (Homo sapiens), P49768 [L166P]; test: Reduction of human PS1 L166P mutant-induced amyloid beta42 level in CHO cells overexpressing human APP751 at 0.2 nM after 24 hrs by liquid phase electrochemiluminescence assay relative to control; format: cell-based; parameters: scale not given: the % may be the effect or the level left; procedure, shortened: as §2
[19] = system: Presenilin-1 (Homo sapiens), P49768 [L166P]; test: Reduction of human PS1 L166P mutant-induced amyloid beta42 level in CHO cells overexpressing human APP751 at 0.1 nM after 24 hrs by liquid phase electrochemiluminescence assay relative to control; format: cell-based; parameters: scale not given: the % may be the effect or the level left; procedure, shortened: as §2
Mus musculus [20] = test: Reduction of amyloid beta42 level in Swedish APP and human PS1-L166P APPPS1 transgenic mouse brain at 10 mg/kg, po after 3 hrs by ELISA relative to control; format: functional; parameters: scale not given: the % may be the effect or the level left; procedure, shortened: as §1
CHO [21] = test: Reduction of human PS1 delta exon9 mutant-induced amyloid beta42 level in CHO cells overexpressing human APP751 at 0.2 nM after 24 hrs by liquid phase electrochemiluminescence assay relative to control; format: cell-based; parameters: scale not given: the % may be the effect or the level left
[22] = Reduction of human PS1 delta exon9 mutant-induced amyloid beta-40 level in CHO cells overexpressing human APP751after 24 hrs by liquid phase electrochemiluminescence assay relative to control; format: cell-based
Mus musculus [23] = test: Reduction of amyloid beta-42 level in Swedish APP and human PS1-L166P APPPS1 transgenic mouse brain at 10 mg/kg, po after 3 hrs by ELISA; format: functional; procedure, shortened: as §1
CHO [24] = test: Reduction of human PS1 delta exon9 mutant-induced amyloid beta42 level in CHO cells overexpressing human APP751 at 0.1 nM after 24 hrs by liquid phase electrochemiluminescence assay relative to control; format: cell-based; parameters: scale not given: the % may be the effect or the level left
CHO [25] = test: Reduction of human PS1 delta exon9 mutant-induced amyloid beta40 level in CHO cells overexpressing human APP751 at 0.5 nM after 24 hrs by liquid phase electrochemiluminescence assay relative to control; format: cell-based; parameters: scale not given: the % may be the effect or the level left
[26] = biological target: Presenilin-1 (Homo sapiens) (UniProt P49768); test: Reduction of human wild type PS1-induced amyloid beta42 level in CHO cells overexpressing human APP751 at 0.1 nM after 24 hrs by liquid phase electrochemiluminescence assay relative to control; format: cell-based; parameters: scale not given: the % may be the effect or the level left
Mus musculus [27] = test: Reduction of amyloid beta40 level in Tg2576 mouse brain at 10 mg/kg, po after 3 hrs by ELISA; format: functional; procedure, shortened: as §1
[28] = biological target: Presenilin-1 (Homo sapiens) (UniProt P49768); test: Reduction of human wild type PS1-induced amyloid beta40 level in CHO cells overexpressing human APP751 at 0.5 nM after 24 hrs by liquid phase electrochemiluminescence assay relative to control; format: cell-based; parameters: scale not given: the % may be the effect or the level left

`C[C@H](NC(=O)[C@@H](O)c1cc(F)cc(F)c1)C(=O)N[C@@H]1C(=O)N(C)c2ccccc2-c2ccccc21` gave an Activity (Mus musculus [1]) of 81.2%, an Activity (Mus musculus [2]) of 85% and an Activity [3] of 36.2%. It also gave an Activity (CHO [4]) of 92.6%, an Activity (CHO [5]) of 26.5% and an Activity (Mus musculus [6]) of 0.21 pmol/g. For the same compound, the Activity [7] was 66.6%, the Activity [8] was 15.8% and the Activity [9] was 64.2%. It also gave an Activity [10] of 11.7%, an Activity (CHO [11]) of 72.9% and an Activity (Mus musculus [12]) of 89%. It also gave an EC50 [13] of 0.352 nM, an Activity (Mus musculus [14]) of 0.42 pmol/g and an Activity [15] of 4.75%. The Activity [16] was 28.7%, the Activity [17] was 18.8% and the Activity [18] was 57.7%. For the same compound, the Activity [19] was 85.2%, the Activity (Mus musculus [20]) was 17.1% and the Activity (CHO [21]) was 72%. For the same compound, the EC50 [22] was 0.358 nM, the Activity (Mus musculus [23]) was 2.9 pmol/g and the Activity (CHO [24]) was 94.4%. It also gave an Activity (CHO [25]) of 26.7%, an Activity [26] of 71% and an Activity (Mus musculus [27]) of 1.23 pmol/g. The Activity [28] was 5.6%.
